Our source for the IC50, EC1000 and Ratio IC50 values is ChEMBL document CHEMBL1140506, “Molecular design of histone deacetylase inhibitors by aromatic ring shifting in chlamydocin framework” (Bioorg Med Chem, 2007).

A word on the IC50: it is the midpoint of a concentration-inhibition curve. Low readings indicate higher potency, high ones lower potency.

Non-standard residues stand in square brackets, D forms with d. Residues, ends and D or L forms follow the SMILES beside them. Ahp(7-SS(2-pyridyl)) = N[C@@H](CCCCCSSc1ccccn1)C(=O)O; Aib = CC(C)(N)C(=O)O

One test addresses Histone deacetylase 1 (Homo sapiens, UniProt Q13547). The test can be described thus: Inhibition of human HDAC1 expressed in 293T cells. It counts as cell-based.
In the next test the target is Histone deacetylase 4 (Homo sapiens, UniProt P56524). The test can be described thus: Inhibition of human HDAC4 expressed in 293T cells. In kind it is cell-based.
Chain of Histone deacetylase 4 (P56524 whole entry): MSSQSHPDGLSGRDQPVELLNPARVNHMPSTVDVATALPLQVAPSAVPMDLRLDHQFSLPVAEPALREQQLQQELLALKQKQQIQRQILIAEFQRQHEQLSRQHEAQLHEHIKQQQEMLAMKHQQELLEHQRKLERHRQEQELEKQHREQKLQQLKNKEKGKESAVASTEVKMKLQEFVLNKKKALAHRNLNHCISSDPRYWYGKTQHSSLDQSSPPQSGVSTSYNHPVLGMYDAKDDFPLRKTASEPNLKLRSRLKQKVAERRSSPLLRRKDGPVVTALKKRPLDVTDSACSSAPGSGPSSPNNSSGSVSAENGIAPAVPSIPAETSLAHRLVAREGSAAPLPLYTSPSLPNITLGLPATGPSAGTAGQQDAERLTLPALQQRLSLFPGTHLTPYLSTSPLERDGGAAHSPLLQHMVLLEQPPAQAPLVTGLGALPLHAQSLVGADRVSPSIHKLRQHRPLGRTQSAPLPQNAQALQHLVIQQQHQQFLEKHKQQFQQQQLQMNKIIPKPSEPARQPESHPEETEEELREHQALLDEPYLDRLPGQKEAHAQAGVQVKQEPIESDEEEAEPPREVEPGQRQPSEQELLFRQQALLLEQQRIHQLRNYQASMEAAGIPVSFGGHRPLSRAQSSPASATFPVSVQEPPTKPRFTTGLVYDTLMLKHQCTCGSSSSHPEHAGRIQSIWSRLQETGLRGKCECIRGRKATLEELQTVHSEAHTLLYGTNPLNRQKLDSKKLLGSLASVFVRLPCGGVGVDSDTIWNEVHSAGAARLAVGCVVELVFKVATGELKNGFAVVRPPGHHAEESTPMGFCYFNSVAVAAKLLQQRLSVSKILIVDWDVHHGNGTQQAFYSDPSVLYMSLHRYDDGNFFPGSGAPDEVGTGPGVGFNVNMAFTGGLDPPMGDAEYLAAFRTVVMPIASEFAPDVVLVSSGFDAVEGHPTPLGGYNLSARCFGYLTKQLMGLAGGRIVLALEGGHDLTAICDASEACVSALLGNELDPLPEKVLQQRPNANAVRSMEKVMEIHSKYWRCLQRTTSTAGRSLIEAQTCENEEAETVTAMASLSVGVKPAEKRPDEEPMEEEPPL
In test [1] the target is T1, Protein deacetylase HDAC6 (Mus musculus, UniProt Q9Z2V5).
T1 sequence (Q9Z2V5 whole entry): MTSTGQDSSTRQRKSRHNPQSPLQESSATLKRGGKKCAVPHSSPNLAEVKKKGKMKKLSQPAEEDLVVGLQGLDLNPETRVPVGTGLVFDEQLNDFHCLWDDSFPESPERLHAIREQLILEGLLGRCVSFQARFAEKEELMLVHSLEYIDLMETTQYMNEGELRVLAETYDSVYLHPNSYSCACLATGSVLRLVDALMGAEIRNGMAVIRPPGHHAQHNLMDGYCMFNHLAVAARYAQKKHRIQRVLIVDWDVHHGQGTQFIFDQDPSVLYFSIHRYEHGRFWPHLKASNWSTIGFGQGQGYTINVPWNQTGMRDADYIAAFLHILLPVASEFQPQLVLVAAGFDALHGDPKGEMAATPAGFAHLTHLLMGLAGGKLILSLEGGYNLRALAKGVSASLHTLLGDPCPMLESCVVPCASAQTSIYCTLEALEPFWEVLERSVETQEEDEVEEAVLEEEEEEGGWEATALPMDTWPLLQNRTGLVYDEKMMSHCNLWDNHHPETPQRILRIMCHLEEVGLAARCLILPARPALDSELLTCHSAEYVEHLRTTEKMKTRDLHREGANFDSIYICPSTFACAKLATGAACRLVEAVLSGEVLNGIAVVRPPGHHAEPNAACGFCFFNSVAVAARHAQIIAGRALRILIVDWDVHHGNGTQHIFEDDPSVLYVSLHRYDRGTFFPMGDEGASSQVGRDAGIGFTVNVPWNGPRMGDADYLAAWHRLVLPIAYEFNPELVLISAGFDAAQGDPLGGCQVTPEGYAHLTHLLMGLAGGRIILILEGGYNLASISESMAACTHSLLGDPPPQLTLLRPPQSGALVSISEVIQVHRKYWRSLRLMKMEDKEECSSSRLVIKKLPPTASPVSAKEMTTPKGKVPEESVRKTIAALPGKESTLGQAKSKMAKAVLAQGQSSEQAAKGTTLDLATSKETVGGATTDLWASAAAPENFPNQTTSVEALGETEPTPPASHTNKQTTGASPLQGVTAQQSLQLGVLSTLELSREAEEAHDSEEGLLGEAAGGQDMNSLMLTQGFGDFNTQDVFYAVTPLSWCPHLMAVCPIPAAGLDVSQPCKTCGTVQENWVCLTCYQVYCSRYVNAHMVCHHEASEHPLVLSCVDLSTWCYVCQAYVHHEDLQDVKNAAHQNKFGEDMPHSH
The test can be described thus: Inhibition of mouse HDAC6 expressed in 293T cells. In kind it is cell-based.

Test [2] is described as follows: Induction of wild-type p21 promoter activation in mink Mv1Lu cells after 18 hrs by luciferase assay relative to basal level. In kind it is functional, Neovison vison. Put shortly: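 Stable Mv1Lu clone (MFLL-9) carrying p21 promoter (2.4 kb genomic fragment)–luciferase reporter, G418-selected. Cells (1 × 10^5) plated 6 h, then exposed 18 h to various drug concentrations. Luciferase activity of lysates measured by luminometer, normalized to lysate protein; concentration giving 10-fold induction over basal level reported as EC1000.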

For another test, the species on record is Homo sapiens. As to the kind of experiment: Selectivity for human HDAC4 over human HDAC1. Put shortly:
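Selectivity calculated from IC50 values against FLAG-tagged human HDAC4 and HDAC1, each transiently expressed in 293T cells, anti-FLAG immunopurified and FLAG-peptide eluted. Ac-KGLGK(Ac)-MCA substrate, pH 8.0 Tris buffer with 0.1 mM DTT, 37 °C 30 min. Trypsin development, then AMC fluorescence read.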

Chain of Histone deacetylase 1 (Q13547 whole entry): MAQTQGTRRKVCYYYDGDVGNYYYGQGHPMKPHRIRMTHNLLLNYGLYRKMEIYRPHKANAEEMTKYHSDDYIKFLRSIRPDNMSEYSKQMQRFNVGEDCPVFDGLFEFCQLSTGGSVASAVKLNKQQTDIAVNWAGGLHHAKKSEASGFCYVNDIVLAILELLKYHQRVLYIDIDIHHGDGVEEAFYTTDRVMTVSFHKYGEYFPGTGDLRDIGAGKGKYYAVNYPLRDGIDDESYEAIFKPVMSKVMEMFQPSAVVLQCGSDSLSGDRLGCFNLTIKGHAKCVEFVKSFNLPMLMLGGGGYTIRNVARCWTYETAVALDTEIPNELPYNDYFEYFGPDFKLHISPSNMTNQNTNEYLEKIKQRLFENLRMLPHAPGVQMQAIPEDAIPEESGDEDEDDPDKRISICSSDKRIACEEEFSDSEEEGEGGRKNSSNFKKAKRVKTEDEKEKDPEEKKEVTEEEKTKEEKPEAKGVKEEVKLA

Consider `C[C@@H]1NC(=O)[C@@](C)(Cc2ccccc2)NC(=O)[C@H](CCCCCSSc2ccccn2)NC(=O)[C@H]2CCCN2C1=O`, for which the IC50 on Histone deacetylase 1 is 170 nM; on Histone deacetylase 4, 70 nM; in test [1], 71 nM. The compound also yielded an EC1000 in test [2] of 25600 nM. Moreover, in the test filed under Homo sapiens, the Ratio IC50 came to 2.4.

In turn, `C[C@@H]1NC(=O)C(C)(C)NC(=O)[C@H](CCCCCSSc2ccccn2)NC(=O)[C@H]2Cc3ccccc3CN2C1=O` [listing 1 of 2 here] displayed an EC1000 in test [2] of 200 nM.

`CC1(C)NC(=O)[C@H](CCCCCSSc2ccccn2)NC(=O)[C@H]2CCCN2C(=O)[C@H](Cc2ccccc2)NC1=O` (cyclo([Aib]F[dP][Ahp(7-SS(2-pyridyl))])): the values for the IC50 (on Histone deacetylase 1; on Histone deacetylase 4; in test [1]) were 3.9 nM, 1.8 nM and 40 nM, respectively. This compound gave an EC1000 in test [2] of 45 nM. Besides, the Ratio IC50 in the test listed under Homo sapiens came out at 2.1.

On to `CC1(C)NC(=O)[C@H](CCCCCSSc2ccccn2)NC(=O)[C@H]2CCCN2C(=O)[C@H](COCc2ccccc2)NC1=O`, for which the figures for the IC50 (at Histone deacetylase 1; on Histone deacetylase 4; in test [1]) were 3.2 nM, 1.6 nM and 24 nM, respectively. For the same compound, in test [2], the EC1000 is on record as 72 nM. Besides, the Ratio IC50 in the test filed under Homo sapiens amounted to 2.

`C[C@@H]1NC(=O)[C@@]2(CCc3ccccc32)NC(=O)[C@H](CCCCCSSc2ccccn2)NC(=O)[C@H]2CCCN2C1=O`: the IC50 came to 2.7 nM on Histone deacetylase 1, 2.4 nM at Histone deacetylase 4 and 12 nM in test [1]. In addition, the EC1000 in test [2] was found to be 55 nM. In addition, the Ratio IC50 in the test filed under Homo sapiens worked out at 1.1.

As to `C[C@@H]1NC(=O)C2(Cc3ccccc3C2)NC(=O)[C@H](CCCCCSSc2ccccn2)NC(=O)[C@H]2CCCN2C1=O`, the IC50 turned out to be 2 nM against Histone deacetylase 1, 1.6 nM on Histone deacetylase 4 and 8.8 nM in test [1]. For the same compound, in test [2], the EC1000 amounted to 140 nM. In addition, the Ratio IC50 in the test listed under Homo sapiens was found to be 1.2.

On to `CC1(C)NC(=O)[C@H](CCCCCSSc2ccccn2)NC(=O)[C@H]2CCCN2C(=O)[C@H](CO)NC1=O`, for which the results for the IC50 (at Histone deacetylase 1; on Histone deacetylase 4; in test [1]) were 6.4 nM, 4 nM and 26 nM, respectively. In test [2], this compound came in with an EC1000 of 580 nM. Also, the Ratio IC50 in the test listed under Homo sapiens was determined as 1.6.

Take `CC1(C)NC(=O)[C@H](CCCCCSSc2ccccn2)NC(=O)[C@H]2CCCN2C(=O)[C@H](c2ccccc2)NC1=O`: the IC50 at Histone deacetylase 1 was 88 nM; against Histone deacetylase 4 it was 56 nM; in test [1] it was 86 nM. The EC1000 in test [2] is given as 7400 nM. In the test listed under Homo sapiens, the Ratio IC50 came out at 1.5.

Turning to `CC1(C)NC(=O)[C@H](CCCCCSSc2ccccn2)NC(=O)[C@H]2CCCN2C(=O)[C@H](CCc2ccccc2)NC1=O`, the IC50 against Histone deacetylase 1 amounted to 6.2 nM; at Histone deacetylase 4, 3.2 nM; in test [1] it was 36 nM. The compound also gave an EC1000 in test [2] of 320 nM. The Ratio IC50 in the test listed under Homo sapiens was 1.9.

For `C[C@@H]1NC(=O)[C@](C)(Cc2ccccc2)NC(=O)[C@H](CCCCCSSc2ccccn2)NC(=O)[C@H]2CCCN2C1=O`, the figures for the IC50 (against Histone deacetylase 1; at Histone deacetylase 4; in test [1]) were 3.7 nM, 2.2 nM and 56 nM, respectively. This compound had an EC1000 in test [2] of 550 nM. Moreover, the Ratio IC50 in the test listed under Homo sapiens stood at 1.6.

On to `C[C@@H]1NC(=O)C(C)(C)NC(=O)[C@H](CCCCCSSc2ccccn2)NC(=O)[C@H]2Cc3ccccc3CN2C1=O` [listing 2 of 2 here], for which the IC50 is 4.7 nM at Histone deacetylase 1, 4.2 nM on Histone deacetylase 4 and 29 nM in test [1].

Consider `C[C@H]1CN2Cc3ccccc3C[C@@H]2C(=O)N[C@@H](CCCCCSSc2ccccn2)C(=O)NC(C)(C)C(=O)N1`, for which the Ratio IC50 in the test filed under Homo sapiens worked out at 1.1.

`CC1(C)NC(=O)[C@H](CCCCCSSc2ccccn2)NC(=O)[C@H]2CCCN2C(=O)[C@H](CCCc2ccccc2)NC1=O`: the IC50 is 5.3 nM at Histone deacetylase 1, 2.7 nM against Histone deacetylase 4 and 43 nM in test [1]. The compound also showed an EC1000 in test [2] of 110 nM. The Ratio IC50 in the test filed under Homo sapiens was 1.9.

Regarding `C[C@@H]1NC(=O)C(C)(C)NC(=O)[C@H](CCCCCSSc2ccccn2)NC(=O)[C@H]2CCCN2C1=O`, the IC50 stood at 9.4 nM against Histone deacetylase 1, 5.2 nM on Histone deacetylase 4 and 43 nM in test [1]. The EC1000 in test [2] was determined as 750 nM. In addition, in the test filed under Homo sapiens, the Ratio IC50 came to 1.8.

`C[C@@H]1NC(=O)[C@]2(CCc3ccccc32)NC(=O)[C@H](CCCCCSSc2ccccn2)NC(=O)[C@H]2CCCN2C1=O`: the IC50 on Histone deacetylase 1 was found to be 36 nM; against Histone deacetylase 4, 25 nM; in test [1], 33 nM. Besides, in test [2], the EC1000 was 2000 nM. Besides, the Ratio IC50 in the test filed under Homo sapiens is 1.4.
